In ChEMBL document CHEMBL3396947, “Synthesis and biological evaluation of phosphoramidate prodrugs of two analogues of 2-deoxy-d-ribose-1-phosphate directed to the discovery of two carbasugars as new potential anti-HIV leads” (Bioorg Med Chem, 2015):
Activity calls are given as the source filed them. The rule behind the calls is not given here.

What was measured:
[1] = test system: Human immunodeficiency virus 2; assay: Antiviral activity against HIV2 ROD infected in human CEM cells assessed as reduction of virus-induced cytopathogenicity after 4 to 5 days by trypan blue dye exclusion method; type: functional, organism-based; details: Human immunodeficiency virus 2, ISOLATE ROD, CCRF-CEM
[2] = test system: Human immunodeficiency virus 2; assay: Antiviral activity against HIV2 ROD infected in human TK-deficient CEM cells assessed as reduction of virus-induced cytopathogenicity after 4 to 5 days by trypan blue dye exclusion method; type: functional, organism-based; details: Human immunodeficiency virus 2, ISOLATE ROD, CCRF-CEM
[3] = test system: Human immunodeficiency virus 1; assay: Antiviral activity against HIV1 3B infected in human CEM cells assessed as reduction of virus-induced cytopathogenicity after 4 to 5 days by trypan blue dye exclusion method; type: functional, organism-based; details: Human immunodeficiency virus 1, 3B, CCRF-CEM
[4] = test system: CCRF-CEM; assay: (§1) Cytotoxicity against human CEM cells after 72 hrs by coulter counter analysis; type: cell-based; details: 72 h; for CC50: human, ccrf-cem; for IC50: Homo sapiens, CCRF-CEM
Method in brief: (§2)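 Tumour cells, (5–7.5) × 10⁴ per well, were grown with graded compound amounts at 37 °C in humidified CO₂. Growth time was 48 h for L1210, 72 h for CEM and 96 h for HeLa. Cells were then counted with a Coulter counter. IC50 was the concentration reducing cell proliferation by 50%.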

[5] = test system: HeLa; assay: Cytotoxicity against human HeLa cells after 96 hrs by coulter counter analysis; type: cell-based; method in brief: as §2
[6] = test system: L1210; assay: Cytotoxicity against mouse L1210 cells after 48 hrs by coulter counter analysis; type: cell-based; details: L1210, 48 h; method in brief: as §2
[7] = test system: MT4; assay: Cytotoxicity against human MT4 cells after 4 to 5 days by trypan blue dye exclusion method; type: cell-based
[8] = test system: Human immunodeficiency virus 1; assay: Antiviral activity against HIV1 NL4.3 infected in human MT4 cells assessed as reduction of virus-induced cytopathogenicity after 4 to 5 days by trypan blue dye exclusion method; type: functional, organism-based; details: Human immunodeficiency virus 1, NL4.3, MT4
Method in brief: (§3)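 MT-4 cells (~3 × 10⁵ cells/mL) were infected with 100 CCID50/mL of HIV and cultured with compound dilutions for 4–5 days at 37 °C in humidified CO₂. Viable cells were counted by trypan blue dye exclusion. EC50 was the concentration giving 50% inhibition of the HIV-induced cytopathic effect.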

[9] = test system: Human immunodeficiency virus 2; assay: Antiviral activity against HIV2 ROD infected in human MT4 cells assessed as reduction of virus-induced cytopathogenicity after 4 to 5 days by trypan blue dye exclusion method; type: functional, organism-based; details: Human immunodeficiency virus 2, ISOLATE ROD; method in brief: as §3
[10] = as §1; type: cell-based, CCRF-CEM; details: human, CEM cells (CCRF-CEM); method in brief: as §2
[11] = molecular target: Human immunodeficiency virus type 1 reverse transcriptase (Human immunodeficiency virus 1) (UniProt Q72547); assay: Activity at HIV reverse transcriptase
[12] = test system: Coxsackievirus; assay: Antiviral activity against Coxsackievirus B4 infected in human HeLa cells at 100 uM; type: functional, organism-based
[13] = test system: Sindbis virus; assay: Antiviral activity against Sindbis virus infected in African green monkey Vero cells at 100 uM; type: functional, organism-based
[14] = test system: Human respirovirus 3; assay: Antiviral activity against Parainfluenza virus 3 infected in African green monkey Vero cells at 100 uM; type: functional, organism-based
[15] = test system: Vaccinia virus; assay: Antiviral activity against Vaccinia virus infected in HEL cells at 100 uM; type: functional, organism-based; details: Orthopoxvirus vaccinia
[16] = test system: Influenza A virus; assay: Antiviral activity against Influenza A virus H1N1 infected in MDCK cells at 100 uM; type: functional, organism-based
[17] = test system: Human alphaherpesvirus 2; assay: Antiviral activity against HSV2 infected in HEL cells at 100 uM; type: functional, organism-based
[18] = test system: Punta Toro virus; assay: Antiviral activity against Punta Toro virus infected in African green monkey Vero cells at 100 uM; type: functional, organism-based
[19] = test system: Feline coronavirus; assay: Antiviral activity against Feline coronavirus infected in CRFK cells at 100 uM; type: functional, organism-based
[20] = test system: Mammalian orthoreovirus 1; assay: Antiviral activity against Reovirus-1 infected in African green monkey Vero cells at 100 uM; type: functional, cell-based
[21] = test system: Vesicular stomatitis virus; assay: Antiviral activity against Vesicular stomatitis virus infected in human HeLa cells at 100 uM; type: functional, organism-based
[22] = test system: Felid alphaherpesvirus 1; assay: Antiviral activity against Feline herpesvirus infected in CRFK cells at 100 uM; type: functional, organism-based
[23] = test system: Human orthopneumovirus; assay: Antiviral activity against Respiratory syncytial virus infected in human HeLa cells at 100 uM; type: functional, organism-based
[24] = test system: Influenza A virus; assay: Antiviral activity against Influenza A virus H3N2 infected in MDCK cells at 100 uM; type: functional, organism-based
[25] = test system: Human alphaherpesvirus 1; assay: Antiviral activity against HSV1 infected in HEL cells at 100 uM; type: functional, organism-based
[26] = Prodrug activation assessed as carboxypeptidase Y (unknown origin)-mediated drug metabolism after 13 hrs by 31P-NMR analysis; type: ADME, Homo sapiens
Method in brief: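 The substrate was dissolved in acetone-d6 and mixed with Trizma buffer (pH 7.6) for the carboxypeptidase Y incubation.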

In the case of `COC(=O)[C@@H](NP(=O)(Oc1ccccc1)OC1C[C@H](CO)[C@@H](O)C1)C(C)C` (mixture of isomers), the EC50 [1] is reported as > 250 µM, the EC50 [2] is reported as 250 µM and the EC50 [3] is reported as > 250 µM. For the same molecule, the CC50 [4] was > 250 µM.
With `CCCCCOC(=O)[C@H](C)NP(=O)(Oc1ccccc1)O[C@@H]1CC[C@H](O)[C@H]1CO` (some centres not stated) the IC50 [5] was 166 µM, the IC50 [6] was 116 µM and the CC50 [7] was > 250 µM. The EC50 [8] was > 250 µM, the IC50 [4] was 106 µM and the EC50 [9] was 145 µM.
In the case of `C[C@H](NP(=O)(Oc1cccc2ccccc12)O[C@@H]1CC[C@H](O)[C@H]1CO)C(=O)OCC(C)(C)C` (some centres not stated), the IC50 [5] is reported as 94 µM, the IC50 [6] is reported as 70 µM and the CC50 [7] is reported as 112 µM. For the same molecule, the EC50 [8] was > 50 µM, the IC50 [4] was 64 µM and the EC50 [9] was > 50 µM.
For `COC(=O)[C@H](C)NP(=O)(Oc1ccccc1)OC1C[C@H](CO)[C@@H](O)C1` (mixture of isomers), the EC50 [1] was > 250 µM, the EC50 [2] was 250 µM and the EC50 [3] was > 250 µM. The CC50 [4] was > 250 µM.
For `C[C@H](NP(=O)(Oc1ccccc1)OC1C[C@H](CO)[C@@H](O)C1)C(=O)OC(C)(C)C` (mixture of isomers), the EC50 [1] was > 250 µM, the EC50 [2] was 250 µM and the EC50 [3] was > 250 µM. The CC50 [4] was > 250 µM.
In the case of `O=C(OCc1ccccc1)OC[C@H]1CC(O)C[C@@H]1OC(=O)OCc1ccccc1` (some centres not stated), the EC50 [1] is reported as > 50 µM, the EC50 [3] is reported as > 50 µM and the CC50 at 72 h [10] is reported as 110 µM.
Molecule `O=C(OCc1ccccc1)OC[C@H]1[C@H](O)CC[C@@H]1OC(=O)OCc1ccccc1` has an EC50 [1] of 5.4 µM, an EC50 [3] of 2.1 µM and a CC50 at 72 h [10] of 94 µM. For the same molecule, the Activity [11] was “inactive”.
For `OC[C@H]1[C@H](O)CC[C@@H]1O`, the EC50 [1] was 12 µM, the Activity [12] was “inactive” and the EC50 [3] was 3.8 µM. The Activity [13] was “inactive”, the IC50 [5] was 175 µM and the Activity [14] was “inactive”. The IC50 [6] was 55 µM, the Activity [15] was “inactive” and the Activity [16] was “inactive”. The Activity [17] was “inactive”, the Activity [18] was “inactive” and the CC50 [7] was 90 µM. The Activity [19] was “inactive”, the Activity [20] was “inactive” and the Activity [21] was “inactive”. The EC50 [8] was 6.7 µM, the Activity [22] was “inactive” and the Activity [23] was “inactive”. The IC50 [4] was ≥ 250 µM, the CC50 [4] was > 250 µM and the Activity [24] was “inactive”. The Activity [11] was “inactive”, the Activity [25] was “inactive” and the EC50 [9] was 7.5 µM.
For `C[C@H](NP(=O)(Oc1ccccc1)OC1C[C@H](CO)[C@@H](O)C1)C(=O)OC1CCCCC1` (mixture of isomers), the EC50 [1] was > 250 µM, the EC50 [2] was 250 µM and the EC50 [3] was > 250 µM. The CC50 [4] was > 250 µM.
With `C[C@H](NP(=O)(Oc1cccc2ccccc12)OC1C[C@H](CO)[C@@H](O)C1)C(=O)OC1CCCCC1` (mixture of isomers) the EC50 [1] was > 50 µM, the EC50 [2] was 50 µM and the EC50 [3] was > 50 µM. For the same molecule, the Stability [26] was “Stable” and the CC50 [4] was > 250 µM.
In the case of `OC[C@H]1CC(O)C[C@@H]1O` (some centres not stated), the EC50 [1] is reported as > 250 µM, the EC50 [3] is reported as > 250 µM and the CC50 [4] is reported as > 250 µM.
